Compound activity as filed in PubChem BioAssay.
EBI2 antag – blocks human EBI2 receptor beta-arrestin signaling | AID 651636 | P32249 | EBI2 beta-arrestin recruitment, luminescence, 7a,25-OHC stimulated | inhibition, % at 5 µM | hit rate 0.81% among 360,000; in the data active = inhibition above about 38%;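 also: enzyme fragment complementation signal reports receptor beta-arrestin coupling in cells; 0% = agonist plus DMSO wells and 100% = wells without agonist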
Target sequence (P32249 whole entry, looked up, the tested form may be a part): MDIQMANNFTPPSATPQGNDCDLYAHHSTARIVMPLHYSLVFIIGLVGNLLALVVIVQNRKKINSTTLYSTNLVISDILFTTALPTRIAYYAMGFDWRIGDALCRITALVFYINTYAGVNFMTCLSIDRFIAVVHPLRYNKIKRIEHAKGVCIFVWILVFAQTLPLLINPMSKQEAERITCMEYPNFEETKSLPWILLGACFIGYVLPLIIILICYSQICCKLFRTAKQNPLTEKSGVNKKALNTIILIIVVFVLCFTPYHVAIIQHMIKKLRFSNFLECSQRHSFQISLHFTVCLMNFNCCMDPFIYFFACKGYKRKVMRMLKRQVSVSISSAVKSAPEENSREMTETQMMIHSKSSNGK
CCR6 antagonist – blocks CCL20-driven beta-arrestin recruitment at human CCR6; P51684; CHO-K1 CCR6 PathHunter beta-arrestin, luminescence, CCL20-stimulated; inhibition, % at 20 µM; hit rate 0.49% among 340,000; AID 493098;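 active = compounds whose inhibition of the agonist-driven luminescence signal at 20 µM reaches about 50%, limit read from the data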;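 also: cells stimulated with CCL20 at 14 nM final; plate controls were DMSO with CCL20 for no effect and DMSO without agonist for full effect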
APJ agonist – APJ receptor agonism; P35414; CHO-K1 APJ PathHunter beta-arrestin, luminescence; 0% DMSO wells, 100% apelin; activation, % at 20 µM; hit rate 0.11% among 330,000; AID 2520;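 active = activation more than six SD over the plate average, tested at 20 µM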;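 also: 0% = DMSO alone and 100% = apelin-13 at 10 nM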
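system = engineered CHO-K1 APJ arrestin reporter cells | input = 1000 cells per well | timing = overnight seeding, 90 min compound at 25 °C, 1 h detection | measured by = enzyme-fragment complementation luminescence | read-out = beta-arrestin recruitment to APJ as agonist activity, luminescent signal | control set = negative DMSO alone, positive Apelin-13 at 10 nM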
CXCR6 block – inhibitors of human CXCR6 receptor | hit rate 0.36% among 360,000 | CHO-K1 PathHunter CXCR6 beta-arrestin, luminescence | O00574 | inhibition, % at 20 µM; in the data active = inhibition above about 34%, passing the limit was not always enough;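 also: antagonist mode with CXCL16 agonist at 10 nM final; 0% = 10 nM CXCL16 with DMSO and 100% = unstimulated wells without agonist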
Target sequence (O00574 whole entry, looked up): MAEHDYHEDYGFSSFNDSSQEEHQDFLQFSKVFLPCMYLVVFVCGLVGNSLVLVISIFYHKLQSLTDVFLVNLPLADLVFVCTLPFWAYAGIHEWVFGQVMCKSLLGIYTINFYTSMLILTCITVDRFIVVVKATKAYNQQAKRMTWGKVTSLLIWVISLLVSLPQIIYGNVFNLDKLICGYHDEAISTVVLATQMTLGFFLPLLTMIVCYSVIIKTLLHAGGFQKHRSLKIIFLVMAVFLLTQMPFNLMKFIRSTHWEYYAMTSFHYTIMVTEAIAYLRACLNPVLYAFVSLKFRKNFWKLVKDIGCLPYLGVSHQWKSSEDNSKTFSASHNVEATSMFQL
APJ antagonist – APJ receptor antagonism; P35414; CHO-K1 APJ beta-arrestin complementation, luminescence; inhibition, % at 20 µM; hit rate 0.32% among 330,000; AID 2521;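 active = inhibition above about 40% at 20 µM, limit read from the data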;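 also: cells challenged with 10 nM apelin-13 agonist together with compound; plate controls were apelin-13 plus DMSO wells for no effect and DMSO wells lacking apelin-13 for full effect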
APJ ag conf – confirmation of human APJ apelin receptor agonists; CHO-K1 APJ PathHunter beta-arrestin, luminescence; hit rate 10% among 310; shares compounds with APJ agonist; AID 2764; activation, % at 20 µM;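 active = activation above 40%, taking the highest of four retests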;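 also: plate controls were DMSO wells for no effect and apelin-13 at 10 nM for full effect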
APJ antag confirm – confirmation of human APJ apelin receptor antagonists; APJ beta-arrestin recruitment, luminescence, antagonist mode; inhibition, % at 20 µM; shares compounds with APJ antagonist; hit rate 66% among 950; in the data active = inhibition above about 50%
CXCR6 antag conf – confirmation of human CXCR6 receptor antagonists; hit rate 65% among 700; AID 602409; CHO-K1 CXCR6 PathHunter beta-arrestin, luminescence; shares compounds with CXCR6 block; inhibition, % at 20 µM;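 active = mean inhibition over four retests above 40%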;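 also: receptor stimulated with 10 nM CXCL16 agonist; beta-galactosidase fragment complementation upon beta-arrestin recruitment to receptor; plate controls were CXCL16 plus DMSO for no effect and DMSO without CXCL16 for full effect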
EBI2 antag conf – EBI2 (human) antagonism, single concentration confirmation. shares compounds with EBI2 antag. EBI2 beta-arrestin luminescence, 7a,25-OHC antagonism. inhibition, % at 5 µM. hit rate 29% among 2,400;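 active = inhibition of at least 50%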
EBI2 agonist – counter-screen for EBI2 antagonists: EBI2 agonist activity | shares compounds with EBI2 antag | EBI2-expressing cells, agonist mode, luminescence, 60 min; 0% vehicle, 100% 7α,25-dihydroxycholesterol control | activation, % at 5 µM | 2,400 tested, under 10 active | AID 652000;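 active = activation of at least 50%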
bGal counter – beta-galactosidase inhibition counter-screen. inhibition, % at 5 µM. hit rate 1% among 2,400. shares compounds with EBI2 antag. purified beta-galactosidase, luminescent Galacton Star, 15 min. AID 652176;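 active = replicate-average signal at least 3 plate SD below neutral wells, shown as high inhibition, flagging enzyme-inhibiting false positives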;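 also: 0% = DMSO wells with enzyme and 100% = wells lacking enzyme; higher means stronger loss of beta-gal luminescence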
Numbers without * were called inactive; . = no result given. In the library only some 1.5% were active in any assay of this set; here they are far more common.

SMILES	EBI2 antag	CCR6 antagonist	APJ agonist	CXCR6 block	APJ antagonist	others
CCN1/C(=C\C=C\C2=[N+](CC)c3ccccc3C2(C)C)C(C)(C)c2ccccc21	6	61*	-18	63*	54*	APJ antag confirm=106*
COc1c(O)cc2c(c1OC)-c1ccc(SC)c(=O)cc1C(NC(C)=O)CC2 (centres undefined)	-5	4	.	4	.
Cc1c(N=Nc2c(O)[nH]c(=S)[nH]c2=O)c(=O)n(-c2ccccc2)n1C	13	44	1	52*	14	CXCR6 antag conf=52*
COC(=O)C[C@]1(C(=O)OC)CN(C#N)N(c2ccc(Cl)cc2)C12c1ccccc1-c1ccccc12	24	19	4	22	13
CC1=C(O)C(=O)C=C2C1=CC=C1C2(C)CCC2(C)C3CC(C)(C(=O)O)CCC3(C)CCC12C (centres undefined)	-33	.	.	64*	.	CXCR6 antag conf=53*
COc1cccc(NP2(=O)OCC(C)([N+](=O)[O-])CO2)c1 (centres undefined)	3	11	.	0	.
CC1CCCN(CC(=O)c2ccc(Cl)c(Cl)c2)C1 (centres undefined)	16	101*	-15	66*	122*	APJ antag confirm=158*
COC(=O)C1=C(c2ccccc2OCc2ccccc2)C[C@@H]2CC[C@H]1N2C(=O)NCc1ccc(N(C)C)cc1	5	17	-2	10	5
O=C(O)C(O)(c1ccc(Cl)cc1)C1(O)CCCC1 (centres undefined)	3	.	.	-3	.
Fc1cccc(-c2ccc3c(c2)CNCc2cnnn2-3)c1	-3	.	.	-2	.
CN1C(=O)C(=Cc2ccc(N3CCCCCC3)o2)C(=O)N(C)C1=S	12	34	-6	19	47*	APJ antag confirm=79*
O=C1NC(=S)SC1=Cc1ccc(N(CCCl)CCCl)cc1	2	45	.	25	.
Cc1nc2cc(F)ccc2n1C1CCN(Cc2nnnn2CCc2ccccc2)CC1	17	-7	-6	2	10
N#Cc1ccc(OCC(=O)N2CCN(Cc3ccc4c(c3)OCO4)CC2)cc1	35	20	-2	-2	-3
CCCC1(CCO)C(=O)NC(=S)NC1=O	8	-1	.	0	.
Cc1ccc(O)c(C(=O)c2cc(C(=O)NCc3ccccc3)c(=O)n(Cc3ccccc3)c2)c1	42*	-2	-5	12	6	EBI2 antag conf=16;EBI2 agonist=0;bGal counter=3
Cc1ccc(OCC(=O)N2CCN(Cc3ccc([N+](=O)[O-])cc3)CC2)cc1	94*	4	-1	-13	2	EBI2 antag conf=71*;EBI2 agonist=1;bGal counter=11
Cc1ccc(OCC(=O)N2CCN(Cc3ccc4c(c3)OCO4)CC2)cc1	88*	-2	-1	-2	-26	EBI2 antag conf=61*;EBI2 agonist=0;bGal counter=10
CN(Cc1cccc(-c2ccncc2)c1)C(=O)Oc1ccc([N+](=O)[O-])cc1	12	.	.	-2	.
CC1C(=O)OC2CCN3CC4OC4(COC(=O)C(C)(O)C1(C)O)C23 (centres undefined)	0	-1	.	-3	.
CC12CCCCC1=NC(c1ccc(Br)cc1)N2O (centres undefined)	-6	55*	-12	34	51*	APJ antag confirm=39
CCCCn1c(NS(=O)(=O)c2ccc(C)cc2)c(C(=O)OCC)c2nc3ccccc3nc21	4	59*	-14	-3	65*	APJ antag confirm=-4
CN1C(=O)C(=Cc2ccc(N3CCOCC3)o2)C(=O)N(C)C1=O	-6	17	-3	2	9
NC(Cc1ccccc1Cl)c1nn[nH]n1 (centres undefined)	-9	.	.	1	.
COC(=O)C1=C(c2ccccc2OCc2ccccc2)C[C@@H]2CC[C@H]1N2C(=O)NCc1ccc(Cl)cc1	44*	20	-1	12	14	EBI2 antag conf=20;EBI2 agonist=-1;bGal counter=-5
SMILES	EBI2 antag	CCR6 antagonist	APJ agonist	CXCR6 block	APJ antagonist	others
CC(C)CCn1c(N)c(C(=O)OCC2CCCO2)c2nc3ccccc3nc21 (centres undefined)	7	14	-4	23	50*	APJ antag confirm=53*
CC(C)NS(=O)(=O)c1ccc(OCC(=O)N2CCN(Cc3ccccc3)CC2)cc1	5	7	5	6	-3
CC(=O)O/C(=C1\CC2C3CC=C4CC(OC(C)=O)CCC4(C)C3CCC2(C)C1=O)C(F)(F)F (centres undefined)	6	83*	.	62*	.
CC1=NNC(=O)C1Br (centres undefined)	-5	-19	.	-13	.
CCCCOCCCn1c(N)c(C(=O)OCCOC)c2nc3ccccc3nc21	5	1	-20	14	59*	APJ antag confirm=-13
COc1cccc(CN2CCN(C(=O)COc3ccc4ccccc4c3)CC2)c1	95*	21	2	-7	-25	EBI2 antag conf=74*;EBI2 agonist=-1;bGal counter=-9
C=C1C(=O)O[C@@H]2C[C@@H](C)[C@@H]3C=CC(=O)[C@@]3(C)[C@@H](O)[C@H]12	57*	45	-9	31	47*	APJ antag confirm=69*
CCOc1cc2[nH]c(=S)n(CCCC(=O)N3CCC4(CC3)OCCO4)c(=O)c2cc1OCC	0	-9	35*	-1	2	APJ ag conf=22
CCCCn1c(N)c(C(=O)OCCOC)c2nc3ccccc3nc21	8	19	-9	7	31
Cc1ncc(C(=O)O)n1C(C)c1ccccc1 (centres undefined)	-2	.	.	3	.
CCOC(=O)[C@]12Cc3cc(OC)ccc3[C@H]1N(Cc1ccccc1)C(=O)c1cc(F)c(F)cc12	40*	5	.	17	.	EBI2 antag conf=23;EBI2 agonist=-2;bGal counter=-8
O=C(CN1CCCCC1)c1cccc(Br)c1	2	68*	-6	28	-12
C[C@]12CCC3C(CC[C@H]4C[C@H](O)[C@H](O)C[C@]34C)C1CC[C@@H]2O (some centres undefined)	4	7	.	-3	.
CSc1ncc(/C=C2/C(=O)NC(=O)N(c3ccc(C)cc3)C2=O)cn1	-10	8	1	2	16
Nc1c(C(=O)OCc2ccccc2)c2nc3ccccc3nc2n1Cc1cccs1	50*	0	-11	33	63*	APJ antag confirm=-11;EBI2 antag conf=12;EBI2 agonist=-1;bGal counter=-11
